Screening results (PubChem BioAssay)
Most compounds without a hit are left out; they make up all but 2.9% or so of the library.
SENP6 inh = SENP6 protease inhibitors, primary screen, biochemical, luminescence, uHTS; Sentrin-specific protease 6 (Homo sapiens), Q9GZR1; Recombinant SENP6 catalytic domain, aminoluciferin luminescence; inhibition, % at 10 µM; hit rate 1.8% among 330,000; AID 2599, 2010;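 active = inhibition above about 50% at the single tested dose, limit read from the data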;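 note: plate controls were DMSO wells with enzyme for no effect and DMSO wells lacking enzyme for full effect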
SENP8 block-1 = SENP8 protease inhibitors, primary screen, biochemical, luminescence; purified SENP8, Z-RLRGG-aminoluciferin cleavage; Sentrin-specific protease 8 (Homo sapiens), Q96LD8; AID 2540, 2010; inhibition, % at 10 µM; hit rate 1.2% among 330,000; in the data active = inhibition above about 50%
Target sequence (Q96LD8 whole entry, looked up): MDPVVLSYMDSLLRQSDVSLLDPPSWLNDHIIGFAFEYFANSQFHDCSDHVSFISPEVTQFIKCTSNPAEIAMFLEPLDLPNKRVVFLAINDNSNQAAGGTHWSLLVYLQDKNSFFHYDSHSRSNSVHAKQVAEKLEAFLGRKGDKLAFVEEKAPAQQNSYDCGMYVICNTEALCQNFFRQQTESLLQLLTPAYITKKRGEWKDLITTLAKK
Apaf1 inhib = inhibitors of human Apaf-1 apoptosome, primary screen, biochemical, DEVD-Rh110 fluorescence, uHTS | Apoptotic protease-activating factor 1 (Homo sapiens), O14727 | reconstituted apoptosome caspase-3 activity | inhibition, % at 20 µM | hit rate 0.71% among 330,000; active = inhibition of at least 40% at 20 µM;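 note: plate controls were DMSO wells for no effect and DEVD-CHO caspase inhibitor wells for full effect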
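Medium: Hepes buffer, pH 7.5 / System: biochemical Apaf-1 apoptosome reconstitution / Measured by: Rh110 fluorescence, excitation 480 nm, emission 540 nm / Times: compound with Apaf-1, dATP, procaspase-3 30 min, then 50 min reaction, room temperature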
SENP7 inh = SENP7 protease inhibitors, primary screen, biochemical, luminescence, uHTS; recombinant SENP7, Z-RLRGG-aminoluciferin luminescence, 40 min; inhibition, % at 5 µM; hit rate 1.5% among 330,000;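 active = inhibition above about 50% at the single test dose, limit read from the data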;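 note: plate controls were DMSO with enzyme for no effect and no enzyme buffer wells for full effect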
SENP1 inh = human SENP1 catalytic domain inhibitors, primary screen, biochemical, FRET, uHTS; Sentrin-specific protease 1 (Homo sapiens), Q9P0U3; recombinant SENP1 catalytic domain, CyPet-SUMO1-YPet FRET cleavage; inhibition, % at 10 µM; hit rate 0.21% among 360,000;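 active = inhibition at least 30% at 10 µM, raw YFP signal under a set limit, fluorescence ratio 0.5 to 1.5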;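 note: 0% = enzyme with DMSO and 100% = no enzyme wells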
Target sequence (Q9P0U3 419-644 limits assumed): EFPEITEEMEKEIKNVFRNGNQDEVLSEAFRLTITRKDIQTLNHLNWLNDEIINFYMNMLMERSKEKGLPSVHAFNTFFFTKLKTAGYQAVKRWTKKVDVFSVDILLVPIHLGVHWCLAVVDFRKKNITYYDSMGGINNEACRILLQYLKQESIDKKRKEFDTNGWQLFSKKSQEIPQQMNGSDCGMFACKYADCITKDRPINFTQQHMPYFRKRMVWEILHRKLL
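Test system: hSENP1 catalytic domain, recombinant; Amount: 20 pM final SENP1 enzyme; Medium: Tris pH 8 buffer plus EDTA, NaCl, BME, BSA, NP40, catalase; Schedule: 50 min enzyme reaction, room temperature, light-protected; Technique: FRET fluorescence in CFP and YFP emission channels; Controls: no-enzyme wells low, DMSO-plus-enzyme wells high control.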
SENP8 block-2 = human SENP8 protease inhibitors, primary screen, biochemical, fluorescence, Nedd8 protein substrate, uHTS. Sentrin-specific protease 8 (Homo sapiens), Q96LD8. recombinant SENP8. inhibition, % at 20 µM. hit rate 0.64% among 360,000; in the data active = inhibition mostly above about 40%, no sharp cut-off; inactive = mostly below about 27%
SENP8 conf = SENP8 protease inhibitors, retest, confirmation, biochemical, luminescence, single concentration | inhibition, % at 12.5 µM | hit rate 40% among 6,200 | AID 488912, 2010 | Recombinant SENP8, Z-RLRGG-aminoluciferin luminescence, 60 min | shares compounds with SENP7 inh;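 active = mean inhibition across replicates above about 50%, limit read from the data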
SENP6 conf = SENP6 protease inhibitors, confirmation, biochemical, luminescence, single concentration. inhibition, % at 12.5 µM. shares compounds with SENP7 inh. hit rate 58% among 6,200. recombinant SENP6, Z-RLRGG-aminoluciferin luminescence
SENP7 conf = SENP7 protease inhibitors, retest, confirmation, biochemical, luminescence, single concentration; hit rate 69% among 6,200; AID 488917, 2010; recombinant SENP7, Z-RLRGG-aminoluciferin luminescence, 40 min; shares compounds with SENP7 inh; inhibition, % at 12.5 µM
Casp3 select = caspase-3 protease inhibitors, confirmation, selectivity assay for SENP inhibitor project, biochemical, single concentration | shares compounds with SENP7 inh | purified caspase-3, Z-DEVD-aminoluciferin luminescence, 60 min | inhibition, % at 12.5 µM | hit rate 60% among 6,200 | AID 488918, 2010;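 active = mean inhibition above about 50%, limit read from the data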;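 note: plate controls were enzyme with DMSO for no effect and wells without caspase-3 for full effect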
Target sequence (P42574 28-227 limits assumed): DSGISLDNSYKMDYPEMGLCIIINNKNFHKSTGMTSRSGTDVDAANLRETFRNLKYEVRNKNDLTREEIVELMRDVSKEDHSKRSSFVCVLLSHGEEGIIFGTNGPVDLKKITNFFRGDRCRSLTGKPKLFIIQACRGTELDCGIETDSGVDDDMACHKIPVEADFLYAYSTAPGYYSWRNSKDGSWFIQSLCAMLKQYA
SENP luc ctr = interferes with luciferase luminescence in SENP counter-screen; shares compounds with SENP7 inh; Pre-incubated SENP8/Z-RLRGG-aminoluciferin, luciferase luminescence interference; inhibition, % at 12.5 µM; hit rate 39% among 6,200; AID 488919;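 active = mean inhibition above about 50% when retested at one dose, limit read from the data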;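 note: plate controls were DMSO wells with completed reaction for no effect and substrate without enzyme for full effect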
The depositor's hits bear a star; i = inactive; / = no result given.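 Rule for the calls, unless noted: active = mean inhibition above about 50% in the one-dose retest (limit read from the data); inactive = the rest.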

SMILES	SENP6 inh	SENP8 block-1	Apaf1 inhib	SENP7 inh	SENP1 inh	SENP8 block-2	SENP8 conf	SENP6 conf	SENP7 conf	Casp3 select	SENP luc ctr
Cc1ccc2cccc(N)c2n1	51.9*	-2.1	8.1	54.5*	1.9	-5.6	-1.8	4.8	5.0	11.3	7.6
COC(=O)c1oc2ccc(Cl)cc2c1N	53.3*	23.7	-6.9	45.7	0.7	-307.1	35.1	32.5	69.1*	58.3*	31.9
CCOC(=O)C(C)On1c(-c2ccccc2)nc2ccc([N+](=O)[O-])cc21 (stereo unspecified)	84.0*	71.2*	6.6	76.5*	1.1	14.6	27.6	25.0	66.3*	58.9*	60.9*
N#Cc1c(C(F)(F)F)cc(=O)n2c1[nH]c1ccccc12	83.0*	71.2*	-11.7	2.5	-26.9	-288.5	3.4	75.3*	91.4*	78.9*	76.5*
c1ccc2c(c1)CCN(c1nc3cc4c(cc3s1)OCCO4)C2	97.5*	96.5*	22.7	98.8*	-7.3	-340.2	98.2*	98.8*	102.4*	97.0*	83.4*
O=c1[nH]c(N/N=C\c2ccc3c(c2)OCO3)nc2ccccc12	56.1*	15.4	-4.2	47.7	-105.3	-386.6	27.8	44.3	40.7	60.2*	3.8
O=C(c1cc(-c2ccc(Cl)c(Cl)c2)on1)N1CCCCCC1	13.8	-18.1	5.3	28.2	0.9	18.3	/	/	/	/	/
Nc1sccc1C(=O)NC1CC1	/	/	/	/	-1.5	23.3	/	/	/	/	/
COCCNC(=O)C1(C)CCN(C(=O)c2cccnc2Oc2ccccc2)C1 (stereo unspecified)	/	/	/	/	2.8	26.4	/	/	/	/	/
Cc1ccc2c(c1)sc(=NC(=O)c1cccs1)n2C	92.8*	95.4*	0.4	99.6*	-146.6	-409.3	29.3	75.4*	99.4*	95.0*	43.2
Cc1ccc(Nc2nc(N)c3ccccc3n2)cc1Cl	97.1*	96.6*	11.5	98.2*	-2.7	-288.6	98.8*	99.7*	103.3*	93.4*	85.4*
COc1ccc(NC(=O)C2Cc3c(-c4ccco4)ccnc3O2)cc1OC (stereo unspecified)	/	/	/	/	1.8	9.3	/	/	/	/	/
[O-]/C(=C(\C(=S)Nc1cccc2ccccc12)[n+]1ccccc1)c1ccc(OC(F)F)cc1	/	/	/	/	-39.1	-201.8	/	/	/	/	/
CC(C)(C)NCCCCOc1ccccc1F	5.5	-3.9	-6.7	84.2*	-0.5	5.5	16.2	0.5	-2.9	-1.3	-3.3
Cc1ccc(COn2c(-c3ccc(Cl)cc3)nc3ccc([N+](=O)[O-])cc32)cc1	67.2*	42.2	-10.1	56.0*	-0.5	21.6	11.4	16.6	49.1	22.4	23.9
COc1ccc(C(C)=O)c(Oc2nc(CN3CCOCC3)nc3scc(-c4cccs4)c23)c1	-6.4	-5.1	27.2	-4.6	0.3	7.5	/	/	/	/	/
COc1ccc(/C=N/Nc2snc(SC)c2C#N)cc1OC	61.2*	18.8	-0.2	4.1	-0.7	-271.7	6.2	8.2	32.7	11.5	2.6
COc1cccc(-c2nc3nc(C)cc(C)n3c2NC2CCCC2)c1	/	/	/	/	-5.4	-31.5	/	/	/	/	/
O=c1c2ccccc2oc2cc(C#CC3(O)CCCCC3)ccc12	98.1*	95.5*	16.5	99.0*	0.9	11.2	97.9*	98.8*	102.5*	93.9*	75.3*
Cc1ccc(C(=O)Nc2nc3ccc(S(C)(=O)=O)cc3s2)s1	68.3*	50.7*	-4.8	47.4	-0.3	-202.1	4.6	52.7*	43.2	62.5*	22.6
CSC1=NSC2=NC(=O)/C(=C\c3ccc(OC(=O)c4ccco4)cc3)C(=N)N12	89.3*	91.2*	16.3	36.6	-118.2	14.6	90.2*	89.9*	96.2*	89.5*	3.6
Cn1c(=NC(=O)c2ccccc2[N+](=O)[O-])sc2cccc(F)c21	46.8	20.0	-9.2	76.8*	3.5	23.8	24.2	25.4	18.4	34.9	0.5
CC(=O)Nc1ccc(NC(=O)c2ccc(-c3ccccc3Cl)o2)cc1	-19.0	-20.6	-8.9	-8.7	0.2	-54.8	/	/	/	/	/
Cc1cc(N/N=C/c2ccc3c(c2)OCO3)nc2ccccc12	58.6*	47.4	11.2	69.7*	-0.8	-424.8	27.8	68.0*	87.5*	35.2	43.2
Cc1cccc(/C=N/NC(=O)c2cc(-c3cccnc3)nc3c2c(C)nn3-c2ccccc2)c1	14.4	-8.5	14.1	76.7*	-15.8	-170.9	4.2	-5.3	-5.4	-4.8	-3.1
SMILES	SENP6 inh	SENP8 block-1	Apaf1 inhib	SENP7 inh	SENP1 inh	SENP8 block-2	SENP8 conf	SENP6 conf	SENP7 conf	Casp3 select	SENP luc ctr
COc1cccc(/C=C/C(=O)Nc2cccc(C(C)=O)c2)c1OC	33.2	12.4	1.3	28.8	2.5	-62.3	/	/	/	/	/
CCOC(=O)C1(C)CCN1C(=O)c1cc(F)cc(F)c1 (stereo unspecified)	/	/	/	/	1.3	10.3	/	/	/	/	/
O=C(Nc1ccc(Cl)cc1Cl)c1cc2ccccc2o1	26.9	-14.7	4.3	58.8*	1.5	5.8	14.3	10.2	4.1	3.5	-5.0
CSCCNC(=O)C1(C)CCN1C(=O)c1sccc1C (stereo unspecified)	/	/	/	/	0.8	27.6	/	/	/	/	/
Cc1ccc(Cc2cnc(NC(=O)c3cccs3)s2)cc1	1.1	-19.3	12.2	0.1	-4.6	-39.4	/	/	/	/	/
CC(=O)Nc1cccc(Oc2nc(NC(C)C)nc3cc(-c4ccccc4)sc23)c1	/	/	/	/	1.6	-210.2	/	/	/	/	/
O=C(NCc1ccc2c(c1)OCO2)C(=O)NCC1OCCN1S(=O)(=O)c1ccccc1 (stereo unspecified)	2.9	4.4	-3.4	1.4	-1.8	-2.5	/	/	/	/	/
COc1ccc2c(c1)CCc1sc(NC(=O)c3ccc(C)cc3)nc1-2	-24.0	-5.7	4.1	-1.4	0.9	-72.9	/	/	/	/	/
O=C(/C=C/Nc1ccc(F)cc1)c1cccs1	93.3*	89.2*	1.1	92.0*	-57.9	-220.9	88.7*	98.0*	102.2*	95.5*	66.7*
